ChEMBL document CHEMBL5058577, “EUbOPEN Chemogenomics Library 2 (Multiplex)” (2022)

Tested on: Fibroblast
Experiment: Multiplex assay against human fibroblast
Assay type: toxicity, cell-based
Procedure, shortened: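 With compound added, live cells were imaged on a CQ1 microscope at 37°C and 5% CO2; staining with Hoechst33342, BioTracker Green Microtubule Cytoskeleton Dye, MitoTracker Red and Annexin V Alexa Fluor 680 had been done at seeding. The CellPathfinder machine-learning gating scheme split cells into Hoechst high-intensity objects or normal cells, normal cells into healthy, pyknosed or fragmented nuclei, and pyknosed cells into mitotic or apoptotic. The tubulin, mitochondrial-mass and membrane-permeability phenotypes are per cents of healthy-nucleus cells.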

[1] = 12 h, 1 µM, compound concentration 1 uM, replicate 1
[2] = 12 h, 1 µM, compound concentration 1 uM, replicate 2
[3] = 12 h, 10 µM, compound concentration 10 uM, replicate 1
[4] = 12 h, 10 µM, compound concentration 10 uM, replicate 2
[5] = 24 h, 1 µM, compound concentration 1 uM, replicate 1
[6] = 24 h, 1 µM, compound concentration 1 uM, replicate 2
[7] = 24 h, 10 µM, compound concentration 10 uM, replicate 1
[8] = 24 h, 10 µM, compound concentration 10 uM, replicate 2
[9] = 48 h, 1 µM, compound concentration 1 uM, replicate 1
[10] = 48 h, 1 µM, compound concentration 1 uM, replicate 2
[11] = 48 h, 10 µM, compound concentration 10 uM, replicate 1
[12] = 48 h, 10 µM, compound concentration 10 uM, replicate 2

## CCc1nn2c(C)cc(C)nc2c1Cc1ccc(-c2nnc(C3CCNCC3)o2)cc1
[1]
  Population Apoptotic (%): 34%
  Population Fragmented Nuclei (%): 17%
  Population Healthy Nuclei (%): 63%
  Population Hoechst High Intensity Objects (%): 2%
  Population Membrane Permeable-Phenotype (%): 2%
  Population Mitochondria Different-Phenotype (%): 5%
  Population Mitotic Cells (%): 65%
  Population Normal (%): 97%
  Population Pyknosed Nuclei (%): 19%
  Population Tubulin-Different-Phenotype (%): 35%
  Total Cell Count: 153
[2]
  Population Apoptotic (%): 45%
  Population Fragmented Nuclei (%): 19%
  Population Healthy Nuclei (%): 46%
  Population Hoechst High Intensity Objects (%): 6%
  Population Mitochondria Different-Phenotype (%): 13%
  Population Mitotic Cells (%): 54%
  Population Normal (%): 93%
  Population Pyknosed Nuclei (%): 33%
  Population Tubulin-Different-Phenotype (%): 62%
  Total Cell Count: 167
[3]
  Population Apoptotic (%): 51%
  Population Fragmented Nuclei (%): 19%
  Population Healthy Nuclei (%): 62%
  Population Hoechst High Intensity Objects (%): 5%
  Population Membrane Permeable-Phenotype (%): 0%
  Population Mitochondria Different-Phenotype (%): 19%
  Population Mitotic Cells (%): 48%
  Population Normal (%): 94%
  Population Pyknosed Nuclei (%): 18%
  Population Tubulin-Different-Phenotype (%): 72%
  Total Cell Count: 188
[4]
  Population Apoptotic (%): 14%
  Population Fragmented Nuclei (%): 38%
  Population Healthy Nuclei (%): 44%
  Population Hoechst High Intensity Objects (%): 3%
  Population Membrane Permeable-Phenotype (%): 5%
  Population Mitochondria Different-Phenotype (%): 14%
  Population Mitotic Cells (%): 85%
  Population Normal (%): 96%
  Population Pyknosed Nuclei (%): 17%
  Population Tubulin-Different-Phenotype (%): 79%
  Total Cell Count: 162
[5]
  Population Apoptotic (%): 52%
  Population Fragmented Nuclei (%): 17%
  Population Healthy Nuclei (%): 68%
  Population Hoechst High Intensity Objects (%): 1%
  Population Membrane Permeable-Phenotype (%): 0%
  Population Mitochondria Different-Phenotype (%): 3%
  Population Mitotic Cells (%): 47%
  Population Normal (%): 98%
  Population Pyknosed Nuclei (%): 13%
  Population Tubulin-Different-Phenotype (%): 35%
  Total Cell Count: 153
[6]
  Population Apoptotic (%): 56%
  Population Fragmented Nuclei (%): 26%
  Population Healthy Nuclei (%): 49%
  Population Hoechst High Intensity Objects (%): 7%
  Population Membrane Permeable-Phenotype (%): 6%
  Population Mitochondria Different-Phenotype (%): 15%
  Population Mitotic Cells (%): 43%
  Population Normal (%): 92%
  Population Pyknosed Nuclei (%): 23%
  Population Tubulin-Different-Phenotype (%): 65%
  Total Cell Count: 177
[7]
  Population Apoptotic (%): 53%
  Population Fragmented Nuclei (%): 17%
  Population Healthy Nuclei (%): 64%
  Population Hoechst High Intensity Objects (%): 9%
  Population Membrane Permeable-Phenotype (%): 0%
  Population Mitochondria Different-Phenotype (%): 22%
  Population Mitotic Cells (%): 46%
  Population Normal (%): 90%
  Population Pyknosed Nuclei (%): 17%
  Population Tubulin-Different-Phenotype (%): 79%
  Total Cell Count: 185
[8]
  Population Apoptotic (%): 56%
  Population Fragmented Nuclei (%): 40%
  Population Healthy Nuclei (%): 42%
  Population Hoechst High Intensity Objects (%): 3%
  Population Membrane Permeable-Phenotype (%): 11%
  Population Mitochondria Different-Phenotype (%): 16%
  Population Mitotic Cells (%): 44%
  Population Normal (%): 96%
  Population Tubulin-Different-Phenotype (%): 80%
  Total Cell Count: 151
[9]
  Population Apoptotic (%): 76%
  Population Fragmented Nuclei (%): 21%
  Population Healthy Nuclei (%): 70%
  Population Hoechst High Intensity Objects (%): 4%
  Population Membrane Permeable-Phenotype (%): 1%
  Population Mitochondria Different-Phenotype (%): 2%
  Population Mitotic Cells (%): 23%
  Population Normal (%): 95%
  Population Pyknosed Nuclei (%): 7%
  Population Tubulin-Different-Phenotype (%): 32%
  Total Cell Count: 172
[10]
  Population Apoptotic (%): 62%
  Population Fragmented Nuclei (%): 30%
  Population Healthy Nuclei (%): 54%
  Population Membrane Permeable-Phenotype (%): 3%
  Population Mitochondria Different-Phenotype (%): 12%
  Population Mitotic Cells (%): 37%
  Population Pyknosed Nuclei (%): 14%
  Population Tubulin-Different-Phenotype (%): 54%
  Total Cell Count: 168
[11]
  Population Apoptotic (%): 84%
  Population Fragmented Nuclei (%): 23%
  Population Healthy Nuclei (%): 62%
  Population Hoechst High Intensity Objects (%): 9%
  Population Membrane Permeable-Phenotype (%): 0%
  Population Mitochondria Different-Phenotype (%): 16%
  Population Mitotic Cells (%): 15%
  Population Normal (%): 90%
  Population Pyknosed Nuclei (%): 13%
  Population Tubulin-Different-Phenotype (%): 73%
  Total Cell Count: 208
[12]
  Population Apoptotic (%): 54%
  Population Fragmented Nuclei (%): 45%
  Population Healthy Nuclei (%): 47%
  Population Hoechst High Intensity Objects (%): 2%
  Population Membrane Permeable-Phenotype (%): 2%
  Population Mitochondria Different-Phenotype (%): 17%
  Population Mitotic Cells (%): 45%
  Population Normal (%): 97%
  Population Pyknosed Nuclei (%): 7%
  Population Tubulin-Different-Phenotype (%): 78%
  Total Cell Count: 161
